High-throughput results deposited in PubChem by The Scripps Research Institute Molecular Screening Center.
proCasp3 act: activates human procaspase-3; recombinant procaspase-3 D3A, Ac-DEVD-pNA absorbance 405 nm; activation, % at 8.5 µM; actives 0.11% (n = 330,000); P42574; AID 463141;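 active = activation above the mean of all tested compounds plus 3 SD, cut at about 21% in these data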;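 note: 0% = DMSO alone and 100% = DMSO wells spiked with extra 5 µM PC-3 D3A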
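Test system: Procaspase-3 D3A mutant; medium: Zinc-free HEPES/NaCl buffer with 0.01% Triton X-100 at pH 7.4; reagent: DEVD-pNA substrate; doses: one concentration, 8.5 µM nominal, 0.8% DMSO; times: 1 h preincubation plus 2 h reaction at 25 °C; signal: Epi-absorbance at 405 nm of released p-nitroaniline, 0 and 120 min; replicates: singlicate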
LYPLA1 inh: counter-screen for PME1 inhibitors: inhibitors of human LYPLA1 | O75608 | recombinant LYPLA1, FP-Rh probe fluorescence polarization | inhibition, % at 5.9 µM | actives 0.16% (n = 320,000) | AID 2174;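 active = inhibition above the mean of all tested compounds plus 3 SD, set per campaign, cut at about 14% in these data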;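 note: inhibitors block serine hydrolase probe labeling of LYPLA1 so polarization falls; 0% = enzyme with DMSO and 100% = wells lacking LYPLA1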
Target sequence (O75608 whole entry, looked up): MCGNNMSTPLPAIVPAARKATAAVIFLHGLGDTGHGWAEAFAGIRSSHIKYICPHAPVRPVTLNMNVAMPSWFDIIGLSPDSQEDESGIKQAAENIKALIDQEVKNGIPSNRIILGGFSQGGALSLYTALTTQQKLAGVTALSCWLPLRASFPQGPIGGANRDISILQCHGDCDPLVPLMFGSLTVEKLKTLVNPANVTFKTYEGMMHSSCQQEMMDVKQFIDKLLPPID
procasp7 counter: counter-screen for procaspase-3 activators: activators of human procaspase-7. P55210. recombinant procaspase-7, Ac-DEVD-pNA absorbance 405 nm; D23A/D198A/D206A triple mutant, cannot self-cleave; scale: DMSO 0, 5 µM enzyme 100. actives 0.093% (n = 330,000). activation, % at 8.5 µM;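 active = percent activation above the screen-wide mean plus 3 SD, cut at about 25% in these data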
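System: Procaspase-7 triple mutant (PC-7 D3A); measure: % activation from two-timepoint absorbance difference, scaled to controls; times: 1 h compound preincubation, 2 h substrate cleavage, 25 °C; also added: Ac-DEVD-pNA substrate, 400 µM as added; measured by: Epi-absorbance of released pNA at 405 nm, two timepoints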
Fam108B counter: counter-screen for RBBP9 inhibitors: inhibitors of mouse Fam108B; actives 0.33% (n = 300,000); inhibition, % at 9.51 µM; AID 1947; recombinant Fam108B, FP-Rh probe fluorescence polarization;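 active = inhibition above the screen mean inhibition plus 3 SD, computed separately per campaign, cut at about 18% in these data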;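 note: inhibitors lower polarization as less probe binds the enzyme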
PME-1 inh: PME-1 (human) inhibition | Q9Y570 | recombinant PME-1, FP-Rh probe fluorescence polarization | inhibition, % at 5.9 µM | actives 0.53% (n = 320,000);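 active = inhibition above the campaign mean of all compounds plus 3 SD, cut at about 26% in these data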;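 note: competitive labeling of PME-1 active site by serine hydrolase directed probe; 0% = PME-1 with DMSO and 100% = wells lacking PME-1 enzyme; inhibitors block probe labeling so polarization falls and inhibition rises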
Target sequence (Q9Y570 whole entry, looked up): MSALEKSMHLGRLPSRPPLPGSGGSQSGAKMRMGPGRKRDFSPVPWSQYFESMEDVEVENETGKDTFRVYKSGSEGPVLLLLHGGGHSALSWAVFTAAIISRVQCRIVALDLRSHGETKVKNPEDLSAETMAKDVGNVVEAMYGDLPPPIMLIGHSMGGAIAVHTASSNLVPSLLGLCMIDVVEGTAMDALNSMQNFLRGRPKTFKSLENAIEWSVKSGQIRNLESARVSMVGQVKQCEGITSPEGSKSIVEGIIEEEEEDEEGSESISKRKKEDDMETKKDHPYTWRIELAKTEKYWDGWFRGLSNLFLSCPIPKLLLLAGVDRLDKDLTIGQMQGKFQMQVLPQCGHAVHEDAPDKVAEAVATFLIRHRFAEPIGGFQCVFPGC
LYPLA2 counter: counter-screen for PME1 inhibitors: inhibitors of human LYPLA2; actives 0.38% (n = 320,000); recombinant LYPLA2, FP-Rh probe fluorescence polarization; AID 2177; inhibition, % at 5.9 µM;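 active = inhibition above the screen-wide mean plus 3 SD, limit set per campaign, cut at about 26% in these data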;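 note: 0% = LYPLA2 with DMSO and 100% = wells lacking LYPLA2 enzyme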
PC3 D3A act: counter-screen for dual procaspase-3/7 activators: human procaspase-3 activation; shares compounds with procasp7 counter; recombinant PC-3 D3A, Ac-DEVD-pNA absorbance 405 nm; aspartates 9, 28, 175 changed to alanine; 100% = enzyme control; activation, % at 8.5 µM; 290 tested, under 10 active;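 active = mean percent activation across triplicates above a set limit taken from the earlier primary procaspase-3 screen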;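 note: 0% = DMSO wells and 100% = DMSO wells with 5 µM added PC-3 D3A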
PC7 dual conf: confirmation of dual procaspase activators: human procaspase-7 activation. 290 tested, under 10 active. activation, % at 8.5 µM. shares compounds with procasp7 counter. recombinant procaspase-7, Ac-DEVD-pNA absorbance 405 nm; D23A/D198A/D206A mutant that cannot self-cleave;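 active = mean activation above a set limit carried over from the earlier primary screen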;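 note: 0% = DMSO only and 100% = DMSO with added 5 µM PC-7 enzyme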
The depositor's hits bear a star; nt = not tested or not shown. Rows were chosen to be rich in hits. Some 1% of all compounds tested hit in one or more screens of this group.

SMILES	proCasp3 act	LYPLA1 inh	procasp7 counter	Fam108B counter	PME-1 inh	LYPLA2 counter	PC3 D3A act	PC7 dual conf
COc1ccc(C2CC(c3ccccc3Cl)=NN2c2ccc(S(N)(=O)=O)cc2)cc1 (stereo not given)	27*	nt	47*	nt	nt	nt	-29	-34
CCOP(=O)(OCC)c1nc(-c2cccc3ccccc23)oc1NCc1ccc(OC)cc1	36*	6	61*	0	4	6	-29	-36
Cc1ccccc1-c1nnc(SC(C)C(=O)NC2CCCC2)o1 (stereo not given)	3	4	3	nt	5	2	nt	nt
COc1ccccc1NC(=O)c1cnc(Nc2ccccc2OC)c2ccccc12	17	-6	31*	4	3	3	-30	-35
Nc1ccc(-c2cc3ccccc3oc2=O)cc1	5	7	-9	3	4	12	nt	nt
COc1ccc(N(C(=O)c2snc(C(N)=O)c2N)C(C(=O)NCc2ccc(F)cc2)c2ccc(C)o2)c(OC)c1 (stereo not given)	5	0	26*	-3	2	-6	2	2
N#Cc1ccc(OCC(=O)OCC(=O)NC2CC2)cc1	-2	nt	-8	nt	nt	nt	nt	nt
COc1ccc(C2=NN(c3ccc(C=O)cc3)C(c3ccccc3)C2)cc1 (stereo not given)	-52	-6	-51	2	3	1	nt	nt
O=C(c1cccs1)c1ccc(-c2cccs2)s1	27*	-8	37*	-6	1	-3	-30	-35
Cc1cc(C)c(S(=O)(=O)c2ccccc2)c(OC(=O)c2c(Cl)cc(Cl)cc2Cl)n1	-1	-1	26*	-5	1	-1	2	3
COc1ccc(C)cc1S(=O)(=O)N1CCN(C)CC1c1ccccc1 (stereo not given)	4	-1	-2	nt	0	-2	nt	nt
CC(C)(C)OC(=O)CC1(C#N)c2ccccc2C(Br)=CN1C(=O)c1ccccc1 (stereo not given)	-2	0	-4	-3	-1	7	nt	nt
Cc1ccc(NC(=O)c2cc3ccccc3oc2=N)cc1	-6	1	3	-1	-9	-2	nt	nt
COc1ccc(-c2c(C#N)c(N)nc3c2CCc2ccccc2-3)cc1OC	34*	-5	65*	-8	14	0	-29	-35
COc1ccc(C(C(N)=O)c2ncc(C(F)(F)F)cc2Cl)cc1OC (stereo not given)	-1	-1	-4	6	-10	-5	nt	nt
O=C(O)c1cccc(-n2cccc2/C=C\[N+](=O)[O-])c1	-11	1	-5	5	-7	0	nt	nt
O=C(CCNS(=O)(=O)c1ccccc1)NNC(=O)COc1ccc(Cl)cc1	1	-2	4	nt	4	6	nt	nt
NC(=O)c1nsc(C(=O)N(c2ccccc2F)C(C(=O)NCc2ccccc2)c2ccc(O)cc2)c1N (stereo not given)	18	-15	34*	-13	-10	-24	-28	-36
COc1cccc(NC(=O)CSc2nc3ccsc3c(=O)n2-c2ccc(C(=O)O)cc2)c1	0	1	1	2	0	-1	nt	nt
CN(C)CCNC(=O)/C=C/c1cn(-c2ccccc2)nc1-c1cc2ccccc2oc1=O	-10	-1	5	1	1	11	nt	nt
C=CCc1c(O)c(CC)cc2c(C)cc(=O)oc12	25*	1	28*	-6	0	-2	-29	-34
CN1CCN(C(=O)c2ccc(-c3cccs3)s2)CC1	-7	1	2	1	0	3	nt	nt
CCOc1ccc(N(CC(=O)NCc2ccccc2C)S(C)(=O)=O)cc1	0	2	2	0	2	-1	nt	nt
O=c1oc2ccc3ccccc3c2cc1-c1nc2ccccc2o1	-2	-1	28*	-20	10	2	-30	-35
C=CCNC(=S)N/N=C/c1ccc(N(CC)Cc2ccccc2)cc1	24*	-2	37*	3	8	0	-19	-14
SMILES	proCasp3 act	LYPLA1 inh	procasp7 counter	Fam108B counter	PME-1 inh	LYPLA2 counter	PC3 D3A act	PC7 dual conf
Cc1ccc2nc(NCc3ccccc3)c(C#N)cc2c1	9	-1	52*	4	-3	8	-30	-35
NS(=O)(=O)c1ccc(N2N=C(c3ccccc3)CC2c2cccc(Cl)c2)cc1 (stereo not given)	39*	nt	44*	nt	nt	nt	-31	-33
COc1ccc(CN(C2CC2)S(=O)(=O)c2ccccc2Br)cc1	3	nt	9	nt	nt	nt	nt	nt
CN(CCOC(=O)c1ccc2c(c1)OCO2)C(C)(C)C	1	-1	2	6	5	3	nt	nt
CCc1ccc(/C=N/NC(=O)C(=O)NCCCN2CCOCC2)cc1	-11	-6	19	-3	-3	-1	nt	nt
CCOC(=O)c1cc(-c2ccc3c(c2)OCCO3)nc2c1c(C)nn2CCC#N	25*	-7	54*	3	-2	2	-29	-35
Cc1ccc(CC(NC(=O)C2CCCCC2)C(=O)O)cc1 (stereo not given)	-7	nt	13	nt	nt	nt	nt	nt
CC(C)(C)OC(=O)N[C@@H](Cc1c[nH]c2ccccc12)c1nnc(SCC(N)=O)o1	4	3	-7	-2	1	9	nt	nt
COc1ccc2c(-c3ccc(SC)cc3)c(-c3ccc(S(C)(=O)=O)cc3)sc2c1	43*	nt	55*	nt	nt	nt	-28	-34
O=C(CCCc1c[nH]c2ccccc12)NCC1COc2ccccc2O1 (stereo not given)	4	0	8	-1	-2	1	nt	nt
CCCN(CC(=O)Nc1ccc(Cl)cc1Cl)C(=O)/C=C/c1cc(OC)ccc1OC	13	-10	37*	-9	-10	-13	-8	-7
Oc1ccc(C2=NN(c3ccccc3)C(c3ccc(F)cc3)C2)cc1 (stereo not given)	20	-1	36*	9	10	10	-30	-35
CCOc1ccc2nc(-c3cc(NC(C)=O)ccc3O)sc2c1	5	-2	31*	-6	4	0	2	-1
Cc1cccnc1NC(=O)C(C)N1C(=O)c2ccccc2C1=O (stereo not given)	6	2	5	0	-3	2	nt	nt
